Measurements: ChEMBL document CHEMBL1134785, “Synthesis and biological evaluation of prostaglandin-F alkylphosphinic acid derivatives as bone anabolic agents for the treatment of osteoporosis” (J Med Chem, 2001)

Tests used:
[1] = test system: Rattus norvegicus; assay: Bone formation rate/bone volume (%/year) bone measured histomorphometrically after a dose of 3000 ug/kg in proximal tibial metaphysis; type: functional; settings: at 3000 µg/kg
[2] = test system: Rattus norvegicus; assay: Mineral apposition rate ([…])bone measured Histomorphometrically after a dose of 100 ug/kg in proximal tibial metaphysis; type: functional
Method in brief: (§1)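 Ovariectomized six-month-old rats, 6-8 per group, were dosed subcutaneously once daily at 0.01–3.0 mg/kg for 60 days, starting 60 days after surgery. Vehicle was acetate-buffered saline, methylcellulose and polyoxyethylenesorbitan monooleate. Labels were xylenol orange 90 mg/kg pretreatment and calcein 10 mg/kg at 14 and 4 days before necropsy. Histomorphometry covered the proximal tibial metaphysis, 1–4 mm distal to the growth plate–metaphyseal junction. ANOVA/LSD versus vehicle.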

[3] = test system: Rattus norvegicus; assay: Trabecular thickness […] measured Histomorphometrically after a dose of 100 ug/kg in proximal tibial metaphysis; type: functional, Trabecula
Method in brief: (§2)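 Six-month-old rats were ovariectomized, and 60 days later daily subcutaneous dosing began for 60 days, with vehicle of acetate-buffered saline, methylcellulose and polysorbate. Xylenol orange (90 mg/kg) labelled bone pre-treatment and calcein (10 mg/kg) 14 and 4 days pre-sacrifice. Histomorphometry covered the proximal tibial metaphysis 1-4 mm distal to the growth plate-metaphyseal junction. Groups were 6-8 rats, compared by ANOVA/LSD vs vehicle.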

[4] = test system: Rattus norvegicus; assay: Periosteal mineral apposition rate ([…]) measured Histomorphometrically after a dose of 30 ug/kg in tibial diaphysis; type: functional
Method in brief: (§3)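 Six-month-old rats, bilaterally ovariectomized, 6-8 per group, on natural chow. After 60 days they received once-daily subcutaneous dosing for 60 days at 0.01–3.0 mg/kg. Vehicle was acetate-buffered saline with methylcellulose and polyoxyethylenesorbitan monooleate. Labels were xylenol orange 90 mg/kg before treatment and calcein 10 mg/kg 14 and 4 days before sacrifice. Tibial histomorphometry was read under fluorescent light, with ANOVA/LSD versus vehicle.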

[5] = test system: Rattus norvegicus; assay: Periosteal mineralizing surface (%) measured Histomorphometrically after a dose of 100 ug/kg in tibial diaphysis; type: functional
Method in brief: (§4)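 Rats on natural chow (1.46% Ca) were bilaterally ovariectomized at 6 months and left untreated for 60 days. They then received once-daily subcutaneous doses for 60 days, with vehicle of acetate-buffered saline, methylcellulose and polysorbate. Xylenol orange (90 mg/kg) was given before treatment and calcein (10 mg/kg) 14 and 4 days before sacrifice. Tibiae were analysed by fluorescent histomorphometry, 6-8 rats/group, ANOVA/LSD vs vehicle.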

[6] = test system: Rattus norvegicus; assay: Mineralizing surface/bone surface(%) measured Histomorphometrically after a dose of 30 ug/kg in proximal tibial metaphysis; type: functional; method in brief: as §1
[7] = test system: Rattus norvegicus; assay: Periosteal mineral apposition rate ([…]) measured Histomorphometrically after a dose of 10 ug/kg in tibial diaphysis; type: functional; method in brief: as §3
[8] = test system: Rattus norvegicus; assay: Bone formation rate/bone volume (%/year)bone measured Histomorphometrically after a dose of 300 ug/kg in proximal tibial metaphysis; type: functional; settings: at 300 µg/kg
[9] = test system: Rattus norvegicus; assay: Trabecular no (mm)measured Histomorphometrically after a dose of 3000 ug/kg in proximal tibial metaphysis; type: functional, Trabecula; method in brief: as §2
[10] = test system: Rattus norvegicus; assay: Trabecular thickness […] measured Histomorphometrically after a dose of 30 ug/kg in proximal tibial metaphysis; type: functional, Trabecula; method in brief: as §2
[11] = test system: Rattus norvegicus; assay: Bone formation rate/tissue volume (%/year)bone Histomorphometrically after a dose of 1000 ug/kg in proximal tibial metaphysis; type: functional; settings: at 1000 µg/kg
[12] = test system: Rattus norvegicus; assay: Periosteal mineral apposition rate ([…]) measured Histomorphometrically after a dose of 1000 ug/kg in tibial diaphysis; type: functional; method in brief: as §3
[13] = test system: Rattus norvegicus; assay: connectivity density (mm-3) using micro Computed Tomography(CT) after a does of 3000 ug/kg in Vertebral Bone; type: functional
Method in brief: (§5)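 Rats were ovariectomized at 6 months of age and, after 60 days, dosed subcutaneously once daily for 60 days, with vehicle of acetate-buffered saline, methylcellulose and polysorbate. At necropsy the fifth lumbar vertebra was scanned by micro-CT to obtain cancellous architecture. Groups were 6-8 rats; results were compared to vehicle by ANOVA with least significant difference test.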

[14] = test system: Rattus norvegicus; assay: Marrow area (mm) measured Histomorphometrically after a dose of 300 ug/kg in tibial diaphysis; type: functional; method in brief: as §3
[15] = test system: Rattus norvegicus; assay: Bone Volume /Tissue Volume (%)measured using micro Computed Tomography(CT) after a dose of 10 ug/kg in Vertebral Bone; type: functional; settings: at 10 µg/kg
[16] = test system: Rattus norvegicus; assay: Tissue area (mm) measured Histomorphometrically after a dose of 10 ug/kg in tibial diaphysis; type: functional; method in brief: as §4
[17] = test system: Rattus norvegicus; assay: Periosteal mineralizing surface (%) measured Histomorphometrically after a dose of 3000 ug/kg in tibial diaphysis; type: functional; method in brief: as §4
[18] = test system: Rattus norvegicus; assay: Mineral apposition rate ([…])bone measured Histomorphometrically after a dose of 100 ug/kg in tibial diaphysis; type: functional; method in brief: as §3
[19] = test system: Rattus norvegicus; assay: Bone formation rate/tissue volume (%/year) bone measured histomorphometrically after a dose of 300 ug/kg in proximal tibial metaphysis; type: functional; settings: at 300 µg/kg
[20] = test system: Rattus norvegicus; assay: Mineralizing surface/bone surface(%) measured Histomorphometrically after a dose of 1000 ug/kg in proximal tibial metaphysis; type: functional; method in brief: as §1
[21] = test system: Rattus norvegicus; assay: Mineral apposition rate ([…])bone measured Histomorphometrically after a dose of 30 ug/kg in tibial diaphysis; type: functional; method in brief: as §3
[22] = test system: Rattus norvegicus; assay: Mineralizing surface/bone surface(%) measured Histomorphometrically after a dose of 3000 ug/kg in proximal tibial metaphysis; type: functional; method in brief: as §1
[23] = test system: Rattus norvegicus; assay: Bone Volume /Tissue Volume (%)measured using micro Computed Tomography(CT) after a dose of 1000 ug/kg in Vertebral Bone; type: functional; settings: at 1000 µg/kg
[24] = test system: Rattus norvegicus; assay: Derived trabecular no […]measured using micro Computed Tomography(CT) after a dose of 300 ug/kg in Vertebral Bone; type: functional, Trabecula
Method in brief: (§6)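 Micro-CT of the fifth lumbar vertebra, measuring cancellous bone volume and architecture. Rats were 6 months old, OVX 60 days before treatment, then dosed daily for 60 days. Test-agent doses were 10–3000 µg/kg, given as a once-daily subcutaneous injection; 6 mg/kg/day was given to the positive-control group. Groups were compared with vehicle by ANOVA plus LSD test.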

[25] = test system: Rattus norvegicus; assay: Derived trabecular no (mm-1)measured using micro Computed Tomography(CT) after a dose of 1000 ug/kg in Vertebral Bone; type: functional, Trabecula; method in brief: as §6
[26] = test system: Rattus norvegicus; assay: Mineral apposition rate ([…])bone measured Histomorphometrically after a dose of 10 ug/kg in proximal tibial metaphysis; type: functional; method in brief: as §1
[27] = test system: Rattus norvegicus; assay: Mineral apposition rate ([…])bone Histomorphometrically after a dose of 30 ug/kg in proximal tibial metaphysis; type: functional; method in brief: as §1
[28] = test system: Rattus norvegicus; assay: Bone Volume /Tissue Volume (%)measured Histomorphometrically after a dose of 100 ug/kg in proximal tibial metaphysis; type: functional; settings: at 100 µg/kg
[29] = test system: Rattus norvegicus; assay: Directly measured thickness(um) using micro Computed Tomography(CT) after a dose of 100 ug/kg in Vertebral Bone; type: functional; method in brief: as §6
[30] = test system: Rattus norvegicus; assay: Directly measured thickness(um) using micro Computed Tomography(CT) after a dose of 1000 ug/kg in Vertebral Bone; type: functional; method in brief: as §6
[31] = test system: Rattus norvegicus; assay: connectivity density using micro Computed Tomography(CT) after a dose of 100 ug/kg in Vertebral Bone; type: functional; method in brief: as §5
[32] = test system: Rattus norvegicus; assay: Derived trabecular no […]measured using micro Computed Tomography(CT) after a dose of 10 ug/kg in Vertebral Bone; type: functional, Trabecula; method in brief: as §6
[33] = test system: Rattus norvegicus; assay: Periosteal mineralizing surface (%) measured Histomorphometrically after a dose of 10 ug/kg in tibial diaphysis; type: functional; method in brief: as §4
[34] = test system: Rattus norvegicus; assay: Endosteal mineralizing surface Histomorphometrically after a dose of 30 ug/kg in tibial diaphysis; type: functional; method in brief: as §3
[35] = test system: Rattus norvegicus; assay: Endosteal mineralizing surface Histomorphometrically after a dose of 1000 ug/kg in tibial diaphysis; type: functional; method in brief: as §3

CP(=O)(O)CCC/C=C\C[C@@H]1[C@@H](/C=C/[C@@H](O)COc2ccccc2)[C@H](O)C[C@@H]1O
Activity [1]: 247.55%
Mineral apposition rate [2]: 0.87 µm/day
Trabecular thickness [3]: 45.5 µm
Periosteal mineral apposition rate [4]: 0.31 µm/day
Periosteal mineralizing surface [5]: 15.21%
Activity [6]: 30.59%
Periosteal mineral apposition rate [7]: 0.49 µm day-1
Activity [8]: 322.61%
Trabecular no. [9]: 1.51 1/mm
Trabecular thickness [10]: 41.2 µm
Activity [11]: 23.44%
Periosteal mineral apposition rate [12]: 0 µm/day
Connectivity density [13]: 55.9 mm**-3
Marrow area [14]: 0.89 mm
Activity [15]: 31.04%
Tissue area [16]: 5.09 mm
Periosteal mineralizing surface [17]: 11.109%
Mineral apposition rate [18]: 0.42 µm/day
Activity [19]: 18.03%
Activity [20]: 22.04%
Mineral apposition rate [21]: 0.88 µm/day
Activity [22]: 23.66%
Activity [23]: 36.98%
Derived trabecular number [24]: 4.86 mm-1
Derived trabecular number [25]: 4.59 mm-1
Mineral apposition rate [26]: 0.99 µm/day
Mineral apposition rate [27]: 1.09 µm/day
Activity [28]: 5.84%
Directly measured thickness [29]: 127 µm
Directly measured thickness [30]: 128 µm
Connectivity density [31]: 68.1 mm**-3
Derived trabecular number [32]: 4.26 mm-1
Periosteal mineralizing surface [33]: 25.86%
Endosteal mineralizing surface [34]: 28.72%
Endosteal mineralizing surface [35]: 35.29%
